Laboratory results published in ChEMBL document CHEMBL1155063 (Bioorg Med Chem, 2008).

Key:
[1] = test system: SF-268; assay: Cytotoxicity against human SF268 cells at 10 uM after 48 hrs by MTT assay; type: functional; conditions: SF-268, 48 h, values are per cent of control
Outline: (§1)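 Single-dose screen on the NCI 60-cell-line panel, run to the Developmental Therapeutics Program protocol (one-dose mean graph). Each value is the growth percentage of treated cells against untreated control cells.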

[2] = test system: U-251; assay: Cytotoxicity against human U251 cells at 10 uM after 48 hrs by MTT assay; type: functional; conditions: U-251, 48 h, values are per cent of control
Outline: (§2)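 Single-dose screen in the NCI 60-cell-line panel, run according to the Developmental Therapeutics Program protocol (one-dose mean graph). The result is the growth percentage of treated cells relative to untreated control cells.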

[3] = test system: SNB-19; assay: Cytotoxicity against human SNB19 cells at 10 uM after 48 hrs by MTT assay; type: functional; conditions: SNB-19, 48 h, values are per cent of control; outline: as §1
[4] = test system: SF-295; assay: Cytotoxicity against human SF295 cells at 10 uM after 48 hrs by MTT assay; type: functional; conditions: SF-295, 48 h, values are per cent of control; outline: as §1
[5] = Cytotoxicity against human TERT immortalized BJ1 cells at 1 uM after 48 hrs by MTT assay relative to control; type: cell-based, BJ
Outline: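 hTERT-immortalized BJ1 fibroblasts were grown in DMEM with 10% FCS, 1 mM pyruvate and 4 mM […]. Cells (about 2 × 10^3 per well) were seeded and held 24 h at 37 °C. Compounds were freshly dissolved in DMSO, diluted into medium and left on the cells 48 h. MTT was added for 4 h, then SDS/DMF lysis buffer for 16 h. Absorbance was read at 550 nm and expressed relative to untreated cells (100%).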

[6] = test system: SK-MEL-28; assay: Cytotoxicity against human SK-MEL-28 cells at 10 uM after 48 hrs by MTT assay; type: functional; conditions: SK-MEL-28, 48 h, values are per cent of control; outline: as §1
[7] = test system: SW-620; assay: Cytotoxicity against human SW620 cells at 10 uM after 48 hrs by MTT assay; type: functional; conditions: SW-620, 48 h, values are per cent of control; outline: as §2
[8] = test system: A498; assay: Cytotoxicity against human A498 cells at 10 uM after 48 hrs by MTT assay; type: functional; conditions: A498, 48 h; outline: as §1
[9] = test system: Hs-578T; assay: Cytotoxicity against human HS578T cells at 10 uM after 48 hrs by MTT assay; type: functional; conditions: values are per cent of control; outline: as §1
[10] = test system: NCI-H23; assay: Cytotoxicity against human NCI-H23 cells at 10 uM after 48 hrs by MTT assay; type: functional; conditions: NCI-H23, 48 h; outline: as §1
[11] = test system: HCC 2998; assay: Growth percent of human HCC2998 cells at 10 uM after 48 hrs by MTT assay; conditions: HCC 2998, 48 h
[12] = test system: UACC-62; assay: Cytotoxicity against human UACC62 cells at 10 uM after 48 hrs by MTT assay; type: functional; conditions: UACC-62, 48 h, values are per cent of control; outline: as §2
[13] = test system: SR; assay: Cytotoxicity against human SR cells at 10 uM after 48 hrs by MTT assay; type: functional; outline: as §2
[14] = test system: K562; assay: Cytotoxicity against human K562 cells at 10 uM after 48 hrs by MTT assay; type: functional; conditions: K562, 48 h; outline: as §1
[15] = test system: NCI-H322M; assay: Cytotoxicity against human NCI-H322M cells at 10 uM after 48 hrs by MTT assay; type: functional; outline: as §1
[16] = molecular target: T1, Telomerase reverse transcriptase (Homo sapiens, UniProt O14746); assay: Effect on human TERT expressed in H1299 cells at 1 uM after 24 hrs by SEAP assay relative to control
T1 sequence (O14746 whole entry): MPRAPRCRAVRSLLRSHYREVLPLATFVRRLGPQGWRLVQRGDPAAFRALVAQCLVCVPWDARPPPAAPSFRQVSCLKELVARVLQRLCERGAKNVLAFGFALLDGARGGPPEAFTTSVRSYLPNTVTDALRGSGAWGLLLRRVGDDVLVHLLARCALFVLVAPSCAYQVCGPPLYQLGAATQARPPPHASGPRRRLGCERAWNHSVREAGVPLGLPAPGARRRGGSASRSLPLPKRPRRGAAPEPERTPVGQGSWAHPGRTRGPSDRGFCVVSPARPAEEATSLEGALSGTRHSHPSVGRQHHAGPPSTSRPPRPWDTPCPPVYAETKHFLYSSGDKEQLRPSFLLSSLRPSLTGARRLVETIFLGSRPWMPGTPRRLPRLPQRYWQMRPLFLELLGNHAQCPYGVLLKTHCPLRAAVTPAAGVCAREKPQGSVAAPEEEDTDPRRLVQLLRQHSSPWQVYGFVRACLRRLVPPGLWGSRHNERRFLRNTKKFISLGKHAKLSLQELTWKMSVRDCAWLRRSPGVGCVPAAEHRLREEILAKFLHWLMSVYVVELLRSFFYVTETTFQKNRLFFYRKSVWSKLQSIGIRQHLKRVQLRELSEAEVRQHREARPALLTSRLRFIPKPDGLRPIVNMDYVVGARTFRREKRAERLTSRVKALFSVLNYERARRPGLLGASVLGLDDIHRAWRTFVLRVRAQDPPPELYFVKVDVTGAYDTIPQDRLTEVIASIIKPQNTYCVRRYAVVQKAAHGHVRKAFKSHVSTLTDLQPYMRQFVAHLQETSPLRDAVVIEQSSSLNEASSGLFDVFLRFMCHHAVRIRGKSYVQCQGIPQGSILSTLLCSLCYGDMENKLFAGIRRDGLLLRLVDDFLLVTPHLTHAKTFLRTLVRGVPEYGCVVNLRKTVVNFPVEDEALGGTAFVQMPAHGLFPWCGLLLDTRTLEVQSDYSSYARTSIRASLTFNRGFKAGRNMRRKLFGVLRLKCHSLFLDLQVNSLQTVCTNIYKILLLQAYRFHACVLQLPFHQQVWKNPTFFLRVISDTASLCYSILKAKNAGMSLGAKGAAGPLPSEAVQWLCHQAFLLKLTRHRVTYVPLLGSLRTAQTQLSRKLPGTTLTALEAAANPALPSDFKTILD

[17] = test system: PC-3; assay: Cytotoxicity against human PC3 cells at 10 uM after 48 hrs by MTT assay; type: functional; conditions: PC-3, 48 h, values are per cent of control; outline: as §1
[18] = test system: HOP-62; assay: Cytotoxicity against human HOP62 cells at 10 uM after 48 hrs by MTT assay; type: functional; conditions: HOP-62, 48 h; outline: as §1
[19] = test system: TK-10; assay: Cytotoxicity against human TK10 cells at 10 uM after 48 hrs by MTT assay; type: functional; conditions: TK-10, 48 h, values are per cent of control; outline: as §2
[20] = molecular target: T1, Telomerase reverse transcriptase; assay: Effect on human TERT expressed in H1299 cells at 100 uM after 24 hrs by SEAP assay relative to control
[21] = test system: SK-OV-3; assay: Cytotoxicity against human SKOV3 cells at 10 uM after 48 hrs by MTT assay; type: functional; conditions: SK-OV-3, 48 h; outline: as §1
[22] = test system: NCI/ADR-RES; assay: Cytotoxicity against human NCI/ADR-RES cells at 10 uM after 48 hrs by MTT assay; type: functional; outline: as §1
[23] = test system: RPMI-8226; assay: Cytotoxicity against human RPMI-8226 cells at 10 uM after 48 hrs by MTT assay; type: functional; conditions: RPMI-8226, 48 h; outline: as §1
[24] = test system: MDA-MB-231; assay: Cytotoxicity against human MDA-MB-231/ATCC cells at 10 uM after 48 hrs by MTT assay; type: functional; conditions: MDA-MB-231, 48 h; outline: as §1
[25] = test system: T47D; assay: Cytotoxicity against human T47D cells at 10 uM after 48 hrs by MTT assay; type: functional; outline: as §2
[26] = test system: SN12C; assay: Cytotoxicity against human SN12C cells at 10 uM after 48 hrs by MTT assay; type: functional; outline: as §1
[27] = test system: COLO 205; assay: Cytotoxicity against human COLO205 cells at 10 uM after 48 hrs by MTT assay; type: functional; conditions: COLO 205, 48 h, values are per cent of control; outline: as §1
[28] = test system: NCI-H460; assay: Growth percent of human NCI-H460 cells at 10 uM after 48 hrs by MTT assay; conditions: NCI-H460, 48 h
[29] = molecular target: T1, Telomerase reverse transcriptase; assay: Effect on human TERT expressed in H1299 cells at 10 uM after 24 hrs by SEAP assay relative to control
[30] = test system: CCRF-CEM; assay: Cytotoxicity against human CCRF-CEM cells at 10 uM after 48 hrs by MTT assay; type: functional; outline: as §1
[31] = test system: UACC-257; assay: Cytotoxicity against human UACC257 cells at 10 uM after 48 hrs by MTT assay; type: functional; conditions: UACC-257, 48 h, values are per cent of control; outline: as §2
[32] = test system: MOLT-4; assay: Cytotoxicity against human MOLT4 cells at 10 uM after 48 hrs by MTT assay; type: functional; conditions: MOLT-4, 48 h; outline: as §1
[33] = test system: MCF7; assay: Cytotoxicity against human MCF7 cells at 10 uM after 48 hrs by MTT assay; type: functional; conditions: MCF7, 48 h, values are per cent of control; outline: as §1
[34] = molecular target: T1, Telomerase reverse transcriptase; assay: Effect on human TERT expressed in BJ1 cells at 10 uM after 24 hrs by SEAP assay relative to control; conditions: BJ
[35] = molecular target: T1, Telomerase reverse transcriptase; assay: Effect on human TERT expressed in BJ1 cells at 100 uM after 24 hrs by SEAP assay relative to control; conditions: BJ

Compound | growth, % of control at 10 µM [1] | growth, % of control at 10 µM [2] | growth, % of control at 10 µM [3] | growth, % of control at 10 µM [4] | viability at 48 h, 1 µM [5] | growth, % of control at 10 µM [6] | growth, % of control at 10 µM [7] | growth percent at 10 µM [8] | growth, % of control at 10 µM [9] | growth percent at 10 µM [10] | growth, % of control at 10 µM [12] | growth percent at 10 µM [13] | growth percent at 10 µM [14] | growth percent at 10 µM [15] | residual activity [16] | growth, % of control at 10 µM [17] | growth percent at 10 µM [18] | growth, % of control at 10 µM [19] | residual activity [20] | growth percent at 10 µM [21] | other results
O=C1c2ccc(NC(=O)C3CC3)cc2C(=O)c2cc(NC(=O)C3CC3)ccc21 | 95.1% | 72.6% | 98.8% | 86.6% | 60% | 109% | 105% | 92.3% | 119% | 95.8% | 81% | 1.69% | 91.6% | 106% | 80% | 107% | 91.6% | 136% | 81% | 93.2% | growth percent at 10 µM [11]: 132%; growth percent at 10 µM [22]: 90.8%; growth percent at 10 µM [23]: 88.4%; growth percent at 10 µM [24]: 97%; growth percent at 10 µM [25]: 79.8%; growth percent at 10 µM [26]: 82.9%; growth, % of control at 10 µM [27]: 91.9%; growth percent at 10 µM [28]: 89%; residual activity [29]: 81%; growth percent at 10 µM [30]: 90.7%; growth, % of control at 10 µM [31]: 108%; growth percent at 10 µM [32]: 94.3%; growth, % of control at 10 µM [33]: 77.4%
CN(C)CC(=O)Nc1ccc2c(c1)C(=O)c1cc(NC(=O)CN(C)C)ccc1C2=O | 64.9% | 16.1% | 79.6% | -83.5% | 96% | 32.1% | 23.4% | -6.39% | -6.11% | 51.8% | 22.3% | -46.5% | 34.9% | 32.4% | 87% | 59% | 29% | 73.5% | 21% | 70.3% | growth percent at 10 µM [11]: -74%; residual activity [34]: 44%; residual activity [35]: 3%; growth percent at 10 µM [22]: 47.8%; growth percent at 10 µM [23]: 35%; growth percent at 10 µM [24]: 4.49%; growth percent at 10 µM [25]: 24.6%; growth percent at 10 µM [26]: 28%; growth, % of control at 10 µM [27]: -73.6%; growth percent at 10 µM [28]: 5.01%; residual activity [29]: 40%; growth percent at 10 µM [30]: -13.2%; growth, % of control at 10 µM [31]: -1.84%; growth percent at 10 µM [32]: 29.1%; growth, % of control at 10 µM [33]: 7.92%
CCN(CC)CCC(=O)Nc1ccc2c(c1)C(=O)c1cc(NC(=O)CCN(CC)CC)ccc1C2=O | 35.2% | 21.6% | 75.8% | -19.9% | 103% | 2.56% | 16.9% | -38.8% | -23.8% | 30.3% | 44.5% | -0.39% | 8.1% | 44.8% | 76% | 13.6% | 11.7% | 17.2% | 26% | 44% | residual activity [34]: 49%; residual activity [35]: 37%; growth percent at 10 µM [22]: 59.5%; growth percent at 10 µM [23]: -29%; growth percent at 10 µM [24]: 31.3%; growth percent at 10 µM [25]: 68.6%; growth percent at 10 µM [26]: 8.63%; growth, % of control at 10 µM [27]: -49.7%; growth percent at 10 µM [28]: 9.5%; residual activity [29]: 35%; growth percent at 10 µM [30]: -6.02%; growth, % of control at 10 µM [31]: -14.5%; growth percent at 10 µM [32]: 5.42%; growth, % of control at 10 µM [33]: 9.34%
